Data on eight compounds can be found in ChEMBL document CHEMBL1152792, “Synthesis and anticonvulsant activity of amino acid-derived sulfamides” (J Med Chem, 2009).

Data set [1] has as its system Mus musculus. Kind of data set: Anticonvulsant activity in ip dosed albino mouse after 0.25 hrs by MES test. The format is functional.
Data set [2] concerns Mus musculus. Briefly: Toxicity in albino mouse at 100 mg/kg, ip after 4 hrs by rotarod test. The format is organism-based. Further details: dose 100 mg/kg, route intraperitoneal. Particulars: in vivo. An outline of the steps:
(§1)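 Neurotoxicity was screened by the standardized rotarod test in the ADD phase I protocol. Adult male albino mice (18–23 g) received compound ip in 30% PEG 400 and 10% water at 0.01 mL/g. Animals were tested 0.5 and 4 h post-dose. Result scored as toxic/tested animals.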
(The rotarod test checks motor coordination on a turning rod.)

Data set [3] relates to Mus musculus. Kind of data set: Anticonvulsant activity in ip dosed albino mouse after 4 hrs by MES test. The format is functional. An outline of the steps:
(§2)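 Phase II quantitative MES test in adult male albino mice (18–23 g). Compound given ip in 30% PEG 400 and 10% water at 0.01 mL/g. Testing was done at the previously determined time of peak effect. Six mice per dose group; ED50 (dose protecting 50% of animals, μmol/kg) calculated from the dose–response curve.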

For data set [4], the system named is Mus musculus. Briefly: Anticonvulsant activity in albino mouse at 300 mg/kg, ip after 4 hrs by PTZ test. The format is functional, organism-based. Further details: dose 300 mg/kg. An outline of the steps:
(§3)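 NIH Anticonvulsant Drug Development (ADD) program phase I screen in adult male albino mice (18–23 g). Compound given ip in 30% PEG 400 and 10% water at 0.01 mL/g body weight. Seizures were induced electrically (MES) or chemically (PTZ), and animals were tested 0.5 and 4 h after dosing. Result scored as protected/tested animals.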

Data set [5] relates to Mus musculus. Kind of data set: Anticonvulsant activity in albino mouse at 30 mg/kg, ip after 0.5 hrs by MES test. Further details: dose 30 mg/kg. The format is functional, organism-based. Put shortly: as §3
Data set [6] deals with Mus musculus. Briefly: Anticonvulsant activity in albino mouse at 100 mg/kg, ip after 0.5 hrs by PTZ test. Format: functional, organism-based. Further details: dose 100 mg/kg. An outline of the steps: as §3
In data set [7] the test system is Mus musculus. Briefly: Anticonvulsant activity in albino mouse at 100 mg/kg, ip after 4 hrs by PTZ test. Format: functional, organism-based. Further details: dose 100 mg/kg. An outline of the steps:
as §3

In data set [8] the test system is Mus musculus. Briefly: Toxicity in albino mouse at 300 mg/kg, ip after 4 hrs by rotarod test. To be noted: in vivo. Further details: dose 300 mg/kg, route intraperitoneal. Format: organism-based. Put shortly:
as §1

Data set [9] concerns Mus musculus. Briefly: Toxicity in albino mouse at 30 mg/kg, ip after 0.5 hrs by rotarod test. The format is organism-based. Further details: dose 30 mg/kg, route intraperitoneal. To be noted: in vivo. Put shortly: as §1
Data set [10] relates to Mus musculus. Briefly: Toxicity in albino mouse at 100 mg/kg, ip after 0.5 hrs by rotarod test. The format is organism-based. Further details: dose 100 mg/kg, route intraperitoneal. To be noted: in vivo. An outline of the steps: as §1
For data set [11], the system named is Mus musculus. Briefly: Toxicity in albino mouse at 300 mg/kg, ip after 0.5 hrs by rotarod test. The format is organism-based. Further details: dose 300 mg/kg, route intraperitoneal. To be noted: in vivo. An outline of the steps: as §1
Data set [12] deals with Mus musculus. Briefly: Anticonvulsant activity in albino mouse at 30 mg/kg, ip after 4 hrs by PTZ test. The format is functional, organism-based. Further details: dose 30 mg/kg. Put shortly:
as §3

For data set [13], the system named is Mus musculus. Kind of data set: Anticonvulsant activity in albino mouse at 300 mg/kg, ip after 4 hrs by MES test. The format is functional, organism-based. Further details: dose 300 mg/kg. Put shortly:
as §3

Data set [14] relates to Mus musculus. Briefly: Anticonvulsant activity in albino mouse at 300 mg/kg, ip after 0.5 hrs by MES test. The format is functional, organism-based. Further details: dose 300 mg/kg. Put shortly: as §3
Data set [15] has as its system Mus musculus. Kind of data set: Anticonvulsant activity in albino mouse at 30 mg/kg, ip after 4 hrs by MES test. Further details: dose 30 mg/kg. The format is functional, organism-based. Put shortly:
as §3

The species entered for data set [16] is Mus musculus. Briefly: Ratio of valproic acid ED50 to compound ED50 in albino mouse after 4 hrs by MES test. The format is functional. Put shortly: (§4)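 The compound ED50 came from ip dosing in male albino mice (six per dose) at the time of peak effect. The valproate ED50 was taken from earlier literature.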
Data set [17] relates to Mus musculus. Briefly: Toxicity in albino mouse at 30 mg/kg, ip after 4 hrs by rotarod test. The format is organism-based. Further details: dose 30 mg/kg, route intraperitoneal. To be noted: in vivo. An outline of the steps:
as §1

Data set [18] has as its system Mus musculus. Briefly: Anticonvulsant activity in albino mouse at 100 mg/kg, ip after 4 hrs by MES test. The format is functional, organism-based. Further details: dose 100 mg/kg. An outline of the steps:
as §3

Data set [19] relates to Mus musculus. Briefly: Anticonvulsant activity in ip dosed albino mouse after 2 hrs by MES test. Format: functional. Put shortly:
as §2

The species named for data set [20] is Mus musculus. Kind of data set: Ratio of valproic acid ED50 to compound ED50 in albino mouse after 2 hrs by MES test. Format: functional. An outline of the steps: as §4
In data set [21] the test system is Mus musculus. Kind of data set: Anticonvulsant activity in albino mouse at 100 mg/kg, ip after 0.5 hrs by MES test. Format: functional, organism-based. Further details: dose 100 mg/kg. An outline of the steps:
as §3

For data set [22], the system named is Mus musculus. Briefly: Anticonvulsant activity in albino mouse at 300 mg/kg, ip after 0.5 hrs by PTZ test. The format is functional, organism-based. Further details: dose 300 mg/kg. An outline of the steps:
as §3

For data set [23], the system named is Mus musculus. Briefly: Anticonvulsant activity in albino mouse at 30 mg/kg, ip after 0.5 hrs by PTZ test. The format is functional, organism-based. Further details: dose 30 mg/kg. An outline of the steps:
as §3

Data set [24] deals with Mus musculus. Kind of data set: Anticonvulsant activity in ip dosed albino mouse after 0.5 hrs by MES test. The format is functional.
The species named for data set [25] is Mus musculus. Kind of data set: Ratio of valproic acid ED50 to compound ED50 in albino mouse after 0.5 hrs by MES test. Format: functional.

Structures are written as SMILES. Activity calls are given as the source filed them. No cut-off for these calls is given here.

As usually defined, the ED50 is the midpoint of the dose-response relation. A higher ED50 goes with a need for a large dose. `CCCC(CCC)C(=O)O` [VALPROIC ACID] showed an ED50 in the data set with Mus musculus [1] of 1010 µmol/kg.

Turning to `COC(=O)CCNS(=O)(=O)Oc1ccccc1O`, the Activity result in the data set on Mus musculus [2], in the data set on Mus musculus [8], with Mus musculus [9], in the data set on Mus musculus [10], in the data set with Mus musculus [11] and in the data set with Mus musculus [17] was “Non-toxic” in each case. The compound also displayed an ED50 with Mus musculus [3] of 374 µmol/kg. The outcome in the data set with Mus musculus [4], with Mus musculus [5], with Mus musculus [6], with Mus musculus [7], with Mus musculus [12] and with Mus musculus [13] was inactive. Moreover, the result in the data set with Mus musculus [14] and with Mus musculus [15] was inactive. The “Ratio ED50” value in the data set filed under Mus musculus [16] is listed as 2.7.

Consider `CCCC(CCC)CNS(=O)(=O)NCCC(=O)OC`, for which the Activity entry in the data set on Mus musculus [2], with Mus musculus [8], with Mus musculus [9], in the data set on Mus musculus [10], with Mus musculus [11] and in the data set with Mus musculus [17] was “Non-toxic” each time. Besides, the outcome with Mus musculus [18], in the data set with Mus musculus [21], in the data set on Mus musculus [7] and in the data set on Mus musculus [12] was inactive. This compound yielded an ED50 in the data set on Mus musculus [19] of 79 µmol/kg. Besides, the “Ratio ED50” value in the data set listed under Mus musculus [20] turned out to be 12.8. The outcome in the data set with Mus musculus [6] and with Mus musculus [15] was Active.

`CCCC(CCC)CNS(=O)(=O)NCC(=O)OC`: the result in the data set on Mus musculus [22], in the data set on Mus musculus [4], with Mus musculus [5], in the data set with Mus musculus [6], in the data set on Mus musculus [7] and with Mus musculus [12] was inactive. For the same compound, the outcome in the data set with Mus musculus [23] and with Mus musculus [15] was inactive. For the same compound, the Activity entry in the data set with Mus musculus [2], in the data set on Mus musculus [8], with Mus musculus [9], in the data set on Mus musculus [10], in the data set on Mus musculus [11] and in the data set with Mus musculus [17] was “Non-toxic” each time. Moreover, the ED50 with Mus musculus [19] was found to be 139 µmol/kg. Moreover, in the data set listed under Mus musculus [20], the “Ratio ED50” value stood at 7.3.

On to `CCCC(CCC)C(=O)NCC(N)=O` [VALROCEMIDE], for which the 50% effect level with Mus musculus [24] (ED50) was put at a dose of 755 µmol/kg. Besides, the “Ratio ED50” value in the data set listed under Mus musculus [25] was determined as 1.3.

Turning to `COC(=O)CNS(=O)(=O)N(Cc1ccccc1)C(=O)OC(C)(C)C`, the outcome with Mus musculus [22], with Mus musculus [18], in the data set on Mus musculus [4], with Mus musculus [5], with Mus musculus [21] and in the data set with Mus musculus [6] was inactive. Further, the outcome in the data set on Mus musculus [7], with Mus musculus [12], in the data set with Mus musculus [13], in the data set on Mus musculus [14], in the data set on Mus musculus [23] and in the data set with Mus musculus [15] was inactive. In addition, the Activity result in the data set with Mus musculus [2], in the data set with Mus musculus [8], with Mus musculus [9], in the data set on Mus musculus [10], in the data set on Mus musculus [11] and in the data set on Mus musculus [17] was “Non-toxic” each time.

For the compound `COC(=O)[C@@H](C)NS(=O)(=O)NC(=O)OC(C)(C)C`, the result in the data set on Mus musculus [22], in the data set with Mus musculus [18], with Mus musculus [4], in the data set on Mus musculus [5], in the data set with Mus musculus [21] and with Mus musculus [6] was inactive. Moreover, the outcome in the data set on Mus musculus [7], in the data set with Mus musculus [12], with Mus musculus [13], in the data set on Mus musculus [14], in the data set with Mus musculus [23] and in the data set with Mus musculus [15] was inactive. Moreover, the Activity entry with Mus musculus [2], in the data set on Mus musculus [8], in the data set on Mus musculus [9], in the data set with Mus musculus [10], with Mus musculus [11] and in the data set with Mus musculus [17] was “Non-toxic” throughout.

With `CCCCNS(=O)(=O)NCCC(=O)OC`, the outcome in the data set on Mus musculus [22], in the data set with Mus musculus [4], in the data set on Mus musculus [6], in the data set with Mus musculus [7], in the data set on Mus musculus [12] and in the data set on Mus musculus [23] was inactive. The Activity result in the data set on Mus musculus [2], in the data set with Mus musculus [8], in the data set on Mus musculus [9], in the data set on Mus musculus [10], in the data set on Mus musculus [11] and in the data set with Mus musculus [17] was “Non-toxic” throughout. For the same compound, in the data set with Mus musculus [19], the ED50 was determined as 71 µmol/kg. In the data set filed under Mus musculus [20], the “Ratio ED50” value was 14.2.
